Measurements published in ChEMBL document CHEMBL1152423, “Development of N-[11C]methylamino 4-hydroxy-2(1H)-quinolone derivatives as PET radioligands for the glycine-binding site of NMDA receptors” (Bioorg Med Chem, 2009).
Values belong to the compound of their own block, whether it stands above or below them. Active and inactive are the calls of the source. The rule behind the calls is not given here.

How the values were obtained:
[1] = system: Blood; test: Biodistribution in ddY mouse blood assessed per gram of tissue at 7.4 MBq, iv after 30 mins by gamma counting; format: ADME, organism-based; conditions: in vivo, 0.5 h
How it was run: (§1)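 ddY mice (35–45 g) received about 7.4 MBq of [11C]radioligand in 0.2 ml into the tail vein and were decapitated at 1 or 30 min. Blood, cerebrum and cerebellum were gamma-counted with decay correction and expressed as % injected dose/g; tissue/blood ratios were derived. n=3 or 5.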

[2] = Biodistribution in ddY mouse cerebrum assessed per gram of tissue at 7.4 MBq, iv after 30 mins by gamma counting; format: ADME, organism-based; conditions: in vivo, 0.5 h; how it was run: as §1
[3] = system: Cerebellum; test: Biodistribution in ddY mouse cerebellum assessed per gram of tissue at 7.4 MBq, iv after 30 mins by gamma counting; format: ADME, organism-based; conditions: in vivo, 0.5 h; how it was run: as §1
[4] = Ratio of drug level in cerebrum to blood of ddY mouse at 7.4 MBq, iv after 30 mins; format: ADME, organism-based; how it was run: as §1
[5] = Ratio of drug level in cerebellum to blood of ddY mouse at 7.4 MBq, iv after 30 mins; format: ADME, organism-based; how it was run: as §1
[6] = system: Blood; test: Biodistribution in mouse blood assessed per gram of tissue at 7.4 MBq, iv after 1 min by gamma counting; format: ADME, organism-based; conditions: in vivo
[7] = Biodistribution in mouse cerebrum assessed per gram of tissue at 7.4 MBq, iv after 1 min by gamma counting; format: ADME, organism-based; conditions: in vivo
[8] = system: Cerebellum; test: Biodistribution in mouse cerebellum assessed per gram of tissue at 7.4 MBq, iv after 1 min by gamma counting; format: ADME, organism-based; conditions: in vivo
[9] = Ratio of drug level in cerebrum to blood of mouse at 7.4 MBq, iv after 1 min; format: ADME, organism-based
How it was run: (§2)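 ddY mice (35–45 g) received ca. 7.4 MBq ¹¹C-labelled ligand (0.2 ml) by tail-vein injection and were decapitated at 1 min. Cerebrum and cerebellum were dissected, and radioactivity was gamma-counted with decay correction and expressed as % injected dose per gram tissue. The value is the tissue-to-blood ratio of % dose/g.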

[10] = Ratio of drug level in cerebellum to blood of mouse at 7.4 MBq, iv after 1 min; format: ADME, organism-based; how it was run: as §2
[11] = biological target: Glutamate NMDA receptor; test: Displacement of [3H]MDL-105519 from glycine binding site of NMDA receptor in rat cortical membrane by liquid scintillation counting; format: cell membranes
How it was run: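 Washed rat cortical membranes in 50 mM Tris–HCl (pH 8.0) were incubated 45 min at 4 °C with [3H]MDL-105,519 (2 nM) plus buffer or displacer. Nonspecific binding was defined with excess unlabeled glycine. Samples were filtered on GF/B, washed three times with ice-cold buffer, and counted by liquid scintillation. Ki came from three determinations, each in triplicate.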

[12] = biological target: Glutamate NMDA receptor; test: Binding affinity to glycine binding site of NMDA receptor in rat brain; format: tissue-based
[13] = n-Octanol-sodium phosphate buffer partition coefficient, log D at pH 7.4 after 15 mins by shake-flask method; format: physicochemical
How it was run: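 Compound (1–2 mg) was shaken 15 min at ambient temperature in n-octanol and 10 mM phosphate buffer (pH 7.4). The mixture was centrifuged at 2500 rpm for 5 min, and both layers were analysed by HPLC (n=3).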

[14] = biological target: T1, Glutamate NMDA receptor (Rattus norvegicus) (UniProt P35439+Q00959+Q00960+Q00961+Q62645+Q8VHN2+Q9R1M7); test: Binding affinity to glycine binding site of NMDA receptor in hippocampus of rat brain by autoradiography; format: tissue-based; conditions: tested as the 11C-labelled form
How it was run: (§3)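 Rat brain sagittal sections were preincubated 30 min at 25 °C in 50 mM Tris–HCl (pH 7.4), then incubated 30 min at 25 °C with the [11C]radioligand (1.59–2.13 nM). Sections were rinsed twice for 3 min in cold buffer, dipped in cold water, dried, and exposed to imaging plates for 60 min. Nonspecific binding was taken with the corresponding unlabeled ligand; specific binding is given per region.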

[15] = biological target: T1, Glutamate NMDA receptor (Rattus norvegicus); test: Binding affinity to glycine binding site of NMDA receptor in cerebral cortex of rat brain by autoradiography; format: tissue-based; conditions: tested as the 11C-labelled form; how it was run: as §3
[16] = biological target: T1, Glutamate NMDA receptor (Rattus norvegicus); test: Binding affinity to glycine binding site of NMDA receptor in thalamus of rat brain by autoradiography; format: tissue-based; conditions: tested as the 11C-labelled form; how it was run: as §3
[17] = biological target: T1, Glutamate NMDA receptor (Rattus norvegicus); test: Binding affinity to glycine binding site of NMDA receptor in striatum of rat brain by autoradiography; format: tissue-based; conditions: tested as the 11C-labelled form; how it was run: as §3
[18] = biological target: T1, Glutamate NMDA receptor (Rattus norvegicus); test: Binding affinity to glycine binding site of NMDA receptor in cerebellum of rat brain by autoradiography; format: tissue-based; conditions: tested as the 11C-labelled form; how it was run: as §3
[19] = biological target: T1, Glutamate NMDA receptor (Rattus norvegicus); test: Binding affinity to glycine binding site of NMDA receptor in hippocampus of rat brain by autoradiography in presence of glycine; format: tissue-based; conditions: tested as the 11C-labelled form
How it was run: (§4)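 Hippocampal binding on rat brain slices: 30 min at 25 °C in 50 mM Tris–HCl (pH 7.4) with [11C]radioligand (1.59–2.13 nM), with or without a glycine-site drug (agonists at 1 mM). Slices were rinsed, dried and exposed to imaging plates for 60 min. PSL with drug was divided by PSL without drug to give % total binding, averaged over at least triplicate sections from three animals.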

[20] = biological target: T1, Glutamate NMDA receptor (Rattus norvegicus); test: Binding affinity to glycine binding site of NMDA receptor in hippocampus of rat brain by autoradiography in presence of glycine-site agonist D-serine; format: tissue-based; conditions: tested as the 11C-labelled form; how it was run: as §4
[21] = biological target: T1, Glutamate NMDA receptor (Rattus norvegicus); test: Binding affinity to glycine binding site of NMDA receptor in hippocampus of rat brain by autoradiography in presence of glycine-site antagonist L-703717; format: tissue-based; conditions: tested as the 11C-labelled form; how it was run: as §4
[22] = biological target: T1, Glutamate NMDA receptor (Rattus norvegicus); test: Binding affinity to glycine binding site of NMDA receptor in hippocampus of rat brain by autoradiography in presence of glycine-site antagonist methoxy-MDL-104653; format: tissue-based; conditions: tested as the 11C-labelled form; how it was run: as §4
[23] = biological target: T1, Glutamate NMDA receptor (Rattus norvegicus); test: Binding affinity to glycine binding site of NMDA receptor in hippocampus of rat brain by autoradiography in presence of glycine-site antagonist MDL-105519; format: tissue-based; conditions: tested as the 11C-labelled form; how it was run: as §4
[24] = system: Blood; test: Biodistribution in ddY mouse blood assessed per gram of tissue at 7.4 MBq, iv after 1 min by gamma counting; format: ADME, organism-based; conditions: in vivo; how it was run: as §1
[25] = Biodistribution in ddY mouse cerebrum assessed per gram of tissue at 7.4 MBq, iv after 1 min by gamma counting; format: ADME, organism-based; conditions: in vivo; how it was run: as §1
[26] = system: Cerebellum; test: Biodistribution in ddY mouse cerebellum assessed per gram of tissue at 7.4 MBq, iv after 1 min by gamma counting; format: ADME, organism-based; conditions: in vivo; how it was run: as §1
[27] = Ratio of drug level in cerebrum to blood of ddY mouse at 7.4 MBq, iv after 1 min; format: ADME, organism-based; how it was run: as §1
[28] = Ratio of drug level in cerebellum to blood of ddY mouse at 7.4 MBq, iv after 1 min; format: ADME, organism-based; how it was run: as §1
[29] = Metabolic stability in ddY mouse brain at 7.4 MBq, iv after 30 mins by radio-TLC analysis; format: ADME, organism-based; conditions: 40 MBq, in the assay text read “40 MBq” for “7.4 MBq”, read-out: Activity
How it was run: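 Mice received [11C]radioligand (40 MBq) iv and were killed at 30 min. Whole brain was homogenized in ice-cold MeOH and centrifuged at 10,000 rpm for 1 min at 4 °C. Extracts were analysed by radio-TLC using CHCl3/CH3CN 3:1, CHCl3/MeOH 9:1, or CH3CN as mobile phase; intact parent fraction was recorded.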

[30] = Metabolic stability in ddY mouse blood at 7.4 MBq, iv after 30 mins by radio-TLC analysis; format: ADME, organism-based; conditions: 40 MBq, in the assay text read “40 MBq” for “7.4 MBq”, read-out: Activity
[31] = system: Blood; test: Biodistribution in ddY mouse blood assessed per gram of tissue at 40 MBq, iv after 30 mins by gamma counting in presence of 5-ethyl-7-chloro-4-hydroxy-3-(3-[11C]methylaminophenyl)-2(1H)-quinolone; format: ADME, organism-based; conditions: in vivo, 0.5 h
How it was run: (§5)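 Blocking study: [11C]radioligand was mixed with unlabeled ligand (2 mg/kg) and injected iv into ddY mice. Animals were killed at 30 min; blood, cerebrum and cerebellum were gamma-counted and expressed as % dose/g and tissue/blood ratios. Comparison with controls used the Mann–Whitney U-test.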

[32] = Biodistribution in ddY mouse cerebrum assessed per gram of tissue at 40 MBq, iv after 30 mins by gamma counting in presence of 5-ethyl-7-chloro-4-hydroxy-3-(3-[11C]methylaminophenyl)-2(1H)-quinolone; format: ADME, organism-based; conditions: in vivo, 0.5 h, in the assay text read “7.4 MBq” for “40 MBq”; how it was run: as §5
[33] = system: Cerebellum; test: Biodistribution in ddY mouse cerebellum assessed per gram of tissue at 40 MBq, iv after 30 mins by gamma counting in presence of 5-ethyl-7-chloro-4-hydroxy-3-(3-[11C]methylaminophenyl)-2(1H)-quinolone; format: ADME, organism-based; conditions: in vivo, 0.5 h, in the assay text read “7.4 MBq” for “40 MBq”; how it was run: as §5
[34] = Ratio of drug level in cerebrum to blood of ddY mouse at 40 MBq, iv after 30 mins in presence of 5-ethyl-7-chloro-4-hydroxy-3-(3-[11C]methylaminophenyl)-2(1H)-quinolone; format: ADME, organism-based; conditions: in vivo, 0.5 h, in the assay text read “7.4 MBq” for “40 MBq”; how it was run: as §5
[35] = Ratio of drug level in cerebellum to blood of ddY mouse at 40 MBq, iv after 30 mins in presence of 5-ethyl-7-chloro-4-hydroxy-3-(3-[11C]methylaminophenyl)-2(1H)-quinolone; format: ADME, organism-based; conditions: in vivo, 0.5 h, in the assay text read “7.4 MBq” for “40 MBq”; how it was run: as §5
[36] = Plasma protein binding in rat at 0.67 to 0.89 […] after 30 mins by ultrafiltration; format: ADME, cell-free; conditions: read-out: PPB (converted)
How it was run: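 Rat serum was diluted 10-fold in 66 mM phosphate buffer (pH 7.4) containing [11C]radioligand (0.67–0.89 MBq) and incubated 30 min at 30 °C. It was then ultrafiltered by centrifugation at 2000 rpm for 15 min. Radioactivity in whole plasma and in filtrate was counted to give % bound (mean, n=3).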

Drug uptake [1]: 3.46 %ID/g
Drug uptake [2]: 0.2 %ID/g
Drug uptake [3]: 0.24 %ID/g
Kp at 0.5 h [4]: 0.051
Kp at 0.5 h [5]: 0.068
Drug uptake [6]: 8.37 %ID
Drug uptake [7]: 0.32 %ID
Drug uptake [8]: 0.36 %ID
Kp at 1 min [9]: 0.038
Kp at 1 min [10]: 0.043
Structure (SMILES): [11CH3]Oc1ccc(Cc2cccc(-c3c(O)c4ccc(Cl)cc4[nH]c3=O)c2)cc1

Ki [11]: 119 nM
Structure (SMILES): COc1cccc(-c2c(O)c3c(N)cc(Cl)cc3[nH]c2=O)c1

Ki [12]: 167 nM
Structure (SMILES): COc1cccc(-c2c(O)nc3cc(Cl)ccc3c2O)c1

Ki [11]: 23.6 nM
Structure (SMILES): COc1ccc(Nc2cccc(-c3c(O)c4ccc(Cl)cc4[nH]c3=O)c2)cc1

Ki [11]: 34.3 nM
Structure (SMILES): CCc1cc(Cl)cc2[nH]c(=O)c(-c3cccc(N(C)C)c3)c(O)c12

Ki [11]: 11.7 nM
logD at 0.25 h [13]: 3
Activity [14]: 70%
Activity [15]: Active
Activity [16]: Active
Activity [17]: Active
Activity [18]: 30%
Activity [19]: 46%
Activity [20]: 46%
Activity [21]: 58%
Activity [22]: 58%
Activity [23]: 58%
Structure (SMILES): CNc1ccc(Cc2cccc(-c3c(O)c4ccc(Cl)cc4[nH]c3=O)c2)cc1

Drug uptake [24]: 20.91 %ID
Drug uptake [25]: 0.47 %ID
Drug uptake [26]: 0.87 %ID
Drug uptake [1]: 9.08 %ID/g
Drug uptake [2]: 0.38 %ID/g
Drug uptake [3]: 0.53 %ID/g
Kp at 1 min [27]: 0.022
Kp at 1 min [28]: 0.042
Kp at 0.5 h [4]: 0.042
Kp at 0.5 h [5]: 0.058
remaining at 0.5 h [29]: 70%
remaining at 0.5 h [30]: 93%
Drug uptake [31]: 7.77 %ID
Drug uptake [32]: 0.34 %ID
Drug uptake [33]: 0.34 %ID
Ratio [34]: 0.044
Ratio [35]: 0.044
fraction unbound at 0.5 h [36]: 0.29
Structure (SMILES): CCc1cc(Cl)cc2[nH]c(=O)c(-c3cccc(N[11CH3])c3)c(O)c12

Ki [12]: 7.2 nM
fraction unbound at 0.5 h [36]: 0.06
Structure (SMILES): CCc1cc(Cl)cc2[nH]c(=O)c(-c3cccc(OC)c3)c(O)c12
